From ChEMBL document CHEMBL1811876 (J Med Chem, 2011)
Activity calls are given as the source filed them. No cut-off for these calls is given here.

Assays:
A549 = test: Anticancer activity against human A549 cells after 72 hrs by sulforhodamine B assay; type: functional; conditions: A549, 72 h
DU-145 = test: Anticancer activity against human DU145 cells after 72 hrs by sulforhodamine B assay; type: functional; conditions: DU-145, 72 h
KB = test: Anticancer activity against human KB cells after 72 hrs by sulforhodamine B assay; type: functional
[1] = Anticancer activity against human KBVIN cells after 72 hrs by sulforhodamine B assay; type: functional
HCT-8 = test: Anticancer activity against human HCT8 cells after 72 hrs by sulforhodamine B assay; type: functional; conditions: HCT-8, 72 h
[2] = Upregulation of CDT1 expression in human CL1-5 cells by cDNA microarray; type: functional, cell-based
[3] = (§1) Upregulation of Cdt1 expression in human CL1-5 cells at 0.01 ug/mL by RT-PCR analysis after 24 to 48 hrs by Western blot; type: functional, cell-based
Method in brief: (§2)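 CL1-5 cells were exposed to the test agent for 24 and 48 h. Cdt1 and CDC6 protein levels were then assessed by Western blot.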

[4] = Upregulation of CDC6 expression in human CL1-5 cells by cDNA microarray; type: functional, cell-based; conditions: TDE = time-dependent effect
[5] = as §1; type: functional, cell-based; method in brief: as §2; remark: listed apart in the source
[6] = Upregulation of Cdt1 expression in human CL1-5 cells at 0.01 ug/mL by RT-PCR analysis after 24 to 48 hrs; type: functional, cell-based
[7] = Upregulation of CDC6 expression in human CL1-5 cells at 0.01 ug/mL by RT-PCR analysis after 24 to 48 hrs; type: functional, cell-based

SMILES | GI50 (A549) [µM] | GI50 (DU-145) [µM] | GI50 (KB) [µM] | GI50 (HCT-8) [µM] | GI50 [1] [µM] | Activity [2] | Activity [3] | Activity [4] | Activity [5] | Activity [6] | Activity [7]
COc1ccc2c3c(c4cc(OC)c(OC)cc4c2c1)C[C@H]1CN(Cc2ccccc2)CCN1C3 | > 20 | > 20 | 16.9 | – | 15.2 | – | – | – | – | – | –
COc1ccc2c3c(c4cc(OC)c(OC)cc4c2c1)C[C@H]1CN(CCc2ccccc2)CN1C3 | 6.62 | 10.2 | 10 | 7.47 | – | – | – | – | – | – | –
COc1ccc2c3c(c4cc(OC)c(OC)cc4c2c1)C[C@@H]1COCCN1C3 | 14 | 7.05 | 6.68 | 3.45 | – | – | – | – | – | – | –
COc1ccc2c3c(c4cc(OC)c(OC)cc4c2c1)C[C@H]1CN(P(=O)(OC)OC)CCN1C3 | 12.2 | 14.7 | 8.09 | – | 10.4 | – | – | – | – | – | –
COc1ccc2c3c(c4cc(OC)c(OC)cc4c2c1)C[C@H]1CN(C(C)=O)CCN1C3 | 11.7 | 11.9 | 15.5 | 13.8 | – | – | – | – | – | – | –
COc1ccc2c3c(c4cc(OC)c(OC)cc4c2c1)C[C@@H]1CN(C(=O)c2ccccc2)CCN1C3 | 16.4 | 11.9 | 12.1 | – | 7.64 | – | – | – | – | – | –
COc1ccc2c3c(c4cc(OC)c(OC)cc4c2c1)C[C@H]1CN(C(=O)c2ccccc2)CCN1C3 | 15 | 15.7 | > 20 | 18.1 | – | – | – | – | – | – | –
COC(=O)CN1CCN2Cc3c(c4cc(OC)c(OC)cc4c4cc(OC)ccc34)C[C@H]2C1 | 14.7 | > 20 | 14.7 | 14 | – | – | – | – | – | – | –
COc1ccc2c3c(c4cc(OC)c(OC)cc4c2c1)C[C@@H]1CN(Cc2ccccc2)CN1C3 | 2.68 | 4.62 | 3.41 | – | 1.87 | – | – | – | – | – | –
COc1ccc2c3c(c4cc(OC)c(OC)cc4c2c1)C[C@@H]1CN(CC2CC2)CCN1C3 | > 20 | > 20 | > 20 | – | 13.4 | – | – | – | – | – | –
COc1ccc2c3c(c4cc(OC)c(OC)cc4c2c1)C[C@H]1CN(c2ccccc2)CN1C3 | > 20 | > 20 | > 20 | > 20 | – | – | – | – | – | – | –
COc1ccc2c3c(c4cc(OC)c(OC)cc4c2c1)C[C@H]1CN(S(C)(=O)=O)CCN1C3 | 14.5 | 17 | 17.5 | 17.8 | – | – | – | – | – | – | –
COc1ccc2c3c(c4cc(OC)c(OC)cc4c2c1)C[C@H]1CN(CC2CC2)CCN1C3 | 0.79 | 2.94 | 6.57 | 0.25 | – | – | – | – | – | – | –
COc1ccc2c3c(c4cc(OC)c(OC)cc4c2c1)C[C@H]1CN(CCO)CCN1C3 | 14.1 | 12.6 | 8.62 | 7.41 | – | – | – | – | – | – | –
COc1ccc2c3c(c4cc(OC)c(OC)cc4c2c1)C[C@H]1CCN(c2ccccc2)CN1C3 | > 20 | > 20 | > 20 | > 20 | – | – | – | – | – | – | –
COc1ccc2c3c(c4cc(OC)c(OC)cc4c2c1)C[C@H]1CN(Cc2ccccc2)CN1C3 | 5.3 | 4.95 | 5.7 | 3.63 | – | – | – | – | – | – | –
COc1ccc2c3c(c4cc(OC)c(OC)cc4c2c1)C[C@@H]1CN(C(=O)N(C)C)CCN1C3 | 14.1 | 13.1 | 12.3 | – | 11.4 | – | – | – | – | – | –
COc1ccc2c3c(c4cc(OC)c(OC)cc4c2c1)C[C@H]1CN(C2CC2)CCN1C3 | > 20 | 17.9 | > 20 | 13 | – | – | – | – | – | – | –
COc1ccc2c3c(c4cc(OC)c(OC)cc4c2c1)C[C@H]1CCCCN1C3 [CRYPTOPLEURINE] | 0.00138 | 0.00159 | 0.00151 | 0.00109 | – | – | – | – | – | – | –
COC(=O)N1CCN2Cc3c(c4cc(OC)c(OC)cc4c4cc(OC)ccc34)C[C@H]2C1 | 10.9 | 12.2 | 11.3 | 12.1 | – | – | – | – | – | – | –

More lines, main results first:

GI50 (A549) [µM] | GI50 (DU-145) [µM] | GI50 (KB) [µM] | GI50 (HCT-8) [µM] | SMILES | GI50 [1] [µM] | Activity [2] | Activity [3] | Activity [4] | Activity [5] | Activity [6] | Activity [7]
2.48 | 1.46 | 2.22 | – | COc1ccc2c3c(c4cc(OC)c(OC)cc4c2c1)C[C@@H]1CCN(CCO)CN1C3 | > 20 | – | – | – | – | – | –
0.022 | 0.025 | 0.036 | – | COc1ccc2c3c(c4cc(OC)c(OC)cc4c2c1)C[C@H]1CCCN1C3 [(-)-ANTOFINE] | – | Dose-dependent effect | Active | tde | Active | Active | Active
1.73 | 2.08 | 1.79 | 1.62 | COc1ccc2c3c(c4cc(OC)c(OC)cc4c2c1)C[C@H]1CNCCN1C3 | – | – | – | – | – | – | –
5.68 | 1.99 | 1.59 | 10.7 | COc1ccc2c3c(c4cc(OC)c(OC)cc4c2c1)C[C@H]1CCN(CCO)CN1C3 | – | – | – | – | – | – | –
4.3 | 14.3 | 11.5 | 5.73 | COc1ccc2c3c(c4cc(OC)c(OC)cc4c2c1)C[C@H]1CCN(C2CC2)CN1C3 | – | – | – | – | – | – | –
1.67 | 2.26 | 2.31 | 2.01 | COc1ccc2c3c(c4cc(OC)c(OC)cc4c2c1)C[C@H]1CN(N(C)C)CN1C3 | – | – | – | – | – | – | –
12.9 | 12.2 | 11.2 | – | COc1ccc2c3c(c4cc(OC)c(OC)cc4c2c1)C[C@@H]1CN(CC(C)C)CCN1C3 | 9.96 | – | – | – | – | – | –
– | – | 0.102 | – | COc1ccc2c3c(c4cc(OC)c(OC)cc4c2c1)C[C@H]1CCCCCN1C3 | – | – | inactive | – | inactive | inactive | inactive
4.41 | 6.36 | 7.83 | 10.8 | COc1ccc2c3c(c4cc(OC)c(OC)cc4c2c1)C[C@H]1CN(CCO)CN1C3 | – | – | – | – | – | – | –
0.66 | 2.03 | 1.72 | 1 | COc1ccc2c3c(c4cc(OC)c(OC)cc4c2c1)C[C@H]1CN(C)CN1C3 | – | – | – | – | – | – | –
1.78 | 2.97 | 3.08 | 2.37 | COc1ccc2c3c(c4cc(OC)c(OC)cc4c2c1)C[C@H]1CCN(N(C)C)CN1C3 | – | – | – | – | – | – | –
1.52 | 2.3 | 5.06 | 1.36 | COc1ccc2c3c(c4cc(OC)c(OC)cc4c2c1)C[C@H]1CCN(CC(C)C)CN1C3 | – | – | – | – | – | – | –
3.94 | 7.38 | 6.64 | 2.71 | CCCN1C[C@@H]2Cc3c(c4ccc(OC)cc4c4cc(OC)c(OC)cc34)CN2C1 | – | – | – | – | – | – | –
2 | 6.6 | 4.4 | 1.82 | COc1ccc2c3c(c4cc(OC)c(OC)cc4c2c1)C[C@H]1CN(CC(C)C)CN1C3 | – | – | – | – | – | – | –
9.73 | 7.13 | 5.3 | 6.45 | COc1ccc2c3c(c4cc(OC)c(OC)cc4c2c1)C[C@H]1CN(C)CCN1C3 | – | – | – | – | – | – | –
4.15 | 6.01 | 2.38 | – | COc1ccc2c3c(c4cc(OC)c(OC)cc4c2c1)C[C@@H]1CN(N(C)C)CN1C3 | 11 | – | – | – | – | – | –
1.8 | 3.7 | 2.71 | 1.85 | COc1ccc2c3c(c4cc(OC)c(OC)cc4c2c1)C[C@H]1CN(C2CC2)CN1C3 | – | – | – | – | – | – | –
> 20 | > 20 | > 20 | > 20 | COc1ccc2c3c(c4cc(OC)c(OC)cc4c2c1)C[C@H]1CCN(Cc2ccccc2)CN1C3 | – | – | – | – | – | – | –
– | – | 0.068 | – | COc1ccc2c3c(c4cc(OC)c(OC)cc4c2c1)CC1CCOCCN1C3 (single isomer, unassigned) | – | – | – | – | – | – | –
0.66 | 1 | 0.79 | 0.66 | COc1ccc2c3c(c4cc(OC)c(OC)cc4c2c1)C[C@@H]1CN(C)CN1C3 | – | – | – | – | – | – | –
1.12 | 1.2 | 2.1 | – | COc1ccc2c3c(c4cc(OC)c(OC)cc4c2c1)C[C@@H]1CCN(CC2CC2)CN1C3 | 5.68 | – | – | – | – | – | –
1.79 | 1.82 | 1.66 | 1.45 | COc1ccc2c3c(c4cc(OC)c(OC)cc4c2c1)C[C@H]1CCOCN1C3 | – | – | – | – | – | – | –
1.37 | 1.29 | 1.1 | 1.26 | COc1ccc2c3c(c4cc(OC)c(OC)cc4c2c1)C[C@@H]1CCOCN1C3 | – | – | – | – | – | – | –
5.11 | 1.66 | 1.45 | – | COc1ccc2c3c(c4cc(OC)c(OC)cc4c2c1)C[C@@H]1CCN(CC(C)C)CN1C3 | 7.32 | – | – | – | – | – | –
5.2 | 3 | 2.84 | – | COc1ccc2c3c(c4cc(OC)c(OC)cc4c2c1)C[C@@H]1CCN(N(C)C)CN1C3 | 5.3 | – | – | – | – | – | –
7.13 | 10.5 | 8.24 | 9.45 | CCN1CCN2Cc3c(c4cc(OC)c(OC)cc4c4cc(OC)ccc34)C[C@H]2C1 | – | – | – | – | – | – | –
